From ChEMBL document CHEMBL3351807, “2-Phenoxychromones and prenylflavonoids from Epimedium koreanum and their inhibitory effects on LPS-induced nitric oxide and interleukin-1β production” (J Nat Prod, 2014) come the findings set out here.

What all share (type): functional, cell-based
Assay [1] concerns RAW264.7. As to the kind of experiment: Inhibition of LPS-induced NO production in mouse RAW264.7 cells after 24 hrs by Griess reagent based assay. The following applies: RAW264.7, 24 h. The method in brief:
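RAW 264.7 cells seeded at 2 × 10^6 cells/mL, stimulated with 1 μg/mL LPS with or without compound, 37 °C for 24 h. Supernatant nitrite measured as NO indicator: Griess reagent, room temperature 10 min, absorbance 550 nm against sodium nitrite standard curve. Viability of remaining cells by colorimetric cell counting kit. IC50 as mean of triplicate experiments.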
(In general: Griess reagent forms a coloured azo dye with nitrite.)

For assay [2], the system named is RAW264.7. As to the kind of experiment: Inhibition of LPS-induced IL-1beta production in mouse RAW264.7 cells after 24 hrs by ELISA. The following applies: RAW264.7, 24 h. Put shortly:
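RAW 264.7 cells at 2 × 10^6 cells/mL stimulated with 1 μg/mL LPS in presence or absence of compound, 37 °C, 24 h. IL-1β in culture medium quantified by commercial ELISA kit. Remaining-cell viability checked by colorimetric cell counting kit. IC50 as mean of triplicate experiments.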
In general terms: An ELISA detects its analyte on a solid surface through an enzyme-linked reagent.

The test system of assay [3] is RAW264.7. Briefly: Inhibition of LPS-induced IL-1beta gene expression in mouse RAW264.7 cells at 12.5 to 50 uM after 24 hrs by RT-PCR method. The method in brief: (§1)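 Total RNA isolated with TRIZOL; single-stranded cDNA made from 2 μg total RNA, then PCR for iNOS or IL-1β transcripts. Products run on 1% agarose gels, stained with 5 μg/mL ethidium bromide. Cells LPS-stimulated, compound tested across doses.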

Assay [4] concerns RAW264.7. As to the kind of experiment: Inhibition of LPS-induced iNOS gene expression in mouse RAW264.7 cells at 12.5 to 50 uM after 24 hrs by RT-PCR method. Put shortly:
as §1

Structures are written as SMILES.

What is called IC50 is the concentration needed to halve the response being measured. A higher IC50 goes with lower potency. As to `COc1ccc(Oc2cc(=O)c3cc(O)c(CC=C(C)C)c(O)c3o2)cc1`, the results for the IC50 in assay [1] and in assay [2] were 27.5 µM and 28.9 µM, respectively.
The corresponding values for `CC1(C)C=Cc2c(cc(O)c3c(=O)cc(Oc4ccc(O)cc4)oc23)O1` are over 50 µM and over 50 µM.
On the same counts, the results for `CC(=O)/C=C/[C@@]1(O)C(C)=CC(=O)CC1(C)C` are 38.5 µM and over 50 µM.
The corresponding values for `CC(C)=CCc1c(O)cc(O)c2c(=O)cc(-c3cc(O)c4c(c3)C=CC(C)(C)O4)oc12` are over 50 µM and over 50 µM.
For `COc1cc([C@H]2OC[C@H]3[C@@H]2CO[C@H]3c2ccc(O)c(OC)c2)ccc1O` [PINORESINOL], the IC50 in assay [1] is 39.5 µM; in assay [2] it was over 50 µM.
As for `COc1c(O)cc(-c2cc(=O)c3c(O)cc(O)c(CC=C(C)C)c3o2)cc1CC=C(C)C`, the IC50 in assay [1] amounted to 16.8 µM; in assay [2], 8.8 µM. In addition, the inhibition result in assay [3] and in assay [4] was “Dose-dependent effect” throughout.
As to `COc1cn2c(=O)ccc(O)c2cn1`, the IC50 in assay [1] and in assay [2] was over 50 µM throughout.
For `COc1cc2ccc3cc(OC)c(OC)c(OC)c3c2cc1OC`, the IC50 in assay [1] was 49.3 µM; in assay [2], over 50 µM.
`CC1(C)C[C@@H](O)C[C@@]2(C)OC(=O)C=C12` [(+)-EPILOLIOLIDE]: the IC50 in assay [1] and in assay [2] was over 50 µM throughout.
As to `CC(C)=CCc1cc(-c2cc(=O)c3c(O)cc(O)c(CC=C(C)C)c3o2)ccc1O`, the IC50 worked out at 19.7 µM in assay [1] and 8.6 µM in assay [2]. Moreover, the inhibition entry in assay [3] and in assay [4] was “Dose-dependent effect” each time.
For `N=C(N)NN` [PIMAGEDINE], in assay [1], the IC50 is 21.4 µM.
As to `CC1(C)C[C@H](O)C[C@@]2(C)OC(=O)C=C12` [LOLIOLIDE], the IC50 in assay [1] and in assay [2] was over 50 µM throughout.
`COc1cc([C@@H]2OC[C@@H]3[C@H]2CO[C@H]3c2cc(OC)c(O)c(OC)c2)cc(OC)c1O`: the IC50 in assay [1] is 45.6 µM; in assay [2], over 50 µM.
For the compound `COc1ccc2c(c1)c(CC(=O)O)c(C)n2C(=O)c1ccc(Cl)cc1` [INDOMETHACIN], the IC50 is 15.8 µM in assay [1] and 18.7 µM in assay [2].
In the case of `COc1cc2c(cc1OC)-c1c(cc(OC)c(OC)c1OC)CC2`, the IC50 in assay [1] and in assay [2] was over 50 µM each time.
As for `C=CCc1ccc(O)c(-c2cc(CC=C)ccc2O)c1` [MAGNOLOL], the IC50 in assay [1] stood at 35.4 µM; in assay [2] it was 38.9 µM.
The corresponding values for `COc1cc(C[C@@]2(O)CO[C@H](c3ccc(O)c(OC)c3)[C@H]2COC(C)=O)ccc1O` are over 50 µM and over 50 µM.
